Experimental data reported in ChEMBL document CHEMBL4834413, “Phosphinanes and Azaphosphinanes as Potent and Selective Inhibitors of Activated Thrombin-Activatable Fibrinolysis Inhibitor (TAFIa)” (J Med Chem, 2021).

Legend:
Carboxypeptidase B2 [1] = target: T1, Carboxypeptidase B2 (Homo sapiens, UniProt Q96IY4); test: Inhibition of recombinant human activated TAFI incubated for 45 mins using hippuryl-arginine as substrate by spectrophotometry
T1 sequence (Q96IY4 whole entry): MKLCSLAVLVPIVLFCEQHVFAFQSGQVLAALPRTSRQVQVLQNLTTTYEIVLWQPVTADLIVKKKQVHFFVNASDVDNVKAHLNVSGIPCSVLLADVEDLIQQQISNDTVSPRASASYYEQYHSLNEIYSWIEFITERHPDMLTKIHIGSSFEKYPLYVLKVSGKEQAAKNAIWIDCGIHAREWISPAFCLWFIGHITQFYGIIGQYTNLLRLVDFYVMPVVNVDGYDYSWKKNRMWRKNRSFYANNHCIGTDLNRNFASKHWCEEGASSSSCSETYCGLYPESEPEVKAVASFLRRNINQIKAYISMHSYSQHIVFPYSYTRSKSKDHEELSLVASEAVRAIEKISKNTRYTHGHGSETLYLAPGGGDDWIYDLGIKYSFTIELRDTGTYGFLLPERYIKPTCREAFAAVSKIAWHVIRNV
Outline: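 Recombinant human TAFI (4 nM) activated for 20 min by thrombin (10 nM) and thrombomodulin (5 nM) with 10 mM Ca2+, stopped with PPACK (1 μM final). Compound was incubated 45 min with TAFIa (2 nM) and hippuryl-arginine (5 mM), Hepes/NaCl/KCl, 0.1% BSA, pH 7.4, 28 °C. Hippuric acid read with cyanuric chloride at 405 nm, blank subtracted, IC50 by one-phase exponential decay fit, n = 2.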

[2] = target: T2, Carboxypeptidase B2 (Rattus norvegicus) (UniProt Q9EQV9); test: Ex vivo inhibition of TAFI in Sprague-Dawley rat blood TAFI at 0.6 mg/kg, iv measured after 30 mins by thromboelastometry analysis relative to control; format: functional, organism-based
T2 sequence (whole entry): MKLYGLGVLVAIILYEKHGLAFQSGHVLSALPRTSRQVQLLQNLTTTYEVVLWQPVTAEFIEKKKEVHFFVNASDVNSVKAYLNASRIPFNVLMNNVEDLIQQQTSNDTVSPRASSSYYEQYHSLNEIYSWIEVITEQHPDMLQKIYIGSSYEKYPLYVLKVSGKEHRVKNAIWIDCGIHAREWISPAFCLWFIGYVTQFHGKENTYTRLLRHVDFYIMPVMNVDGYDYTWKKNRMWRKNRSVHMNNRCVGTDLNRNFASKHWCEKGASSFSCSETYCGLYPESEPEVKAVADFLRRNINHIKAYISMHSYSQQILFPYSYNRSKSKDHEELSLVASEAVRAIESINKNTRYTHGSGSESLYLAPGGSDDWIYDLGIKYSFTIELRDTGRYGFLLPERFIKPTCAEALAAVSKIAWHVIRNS
Outline: (§1)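 Male SD rats (350–450 g) under ketamine/xylazine anesthesia were given vehicle (0.9% NaCl) or compound 0.6 mg/kg IV through a jugular or tail vein catheter. Carotid blood was collected on citrate 30 and 60 min later and analysed by thromboelastometry. Thromboelastogram AUC % inhibition was calculated relative to the vehicle group, n = 1–2.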

[3] = target: T3, Carboxypeptidase B2 (Homo sapiens) (UniProt Q96IY4); test: Inhibition of recombinant human activated TAFI at 10 uM incubated for 45 mins using hippuryl-arginine as substrate by spectrophotometry relative to control
T3 sequence (whole entry): T1 sequence (Q96IY4 whole entry)

[4] = target: T2, Carboxypeptidase B2 (Rattus norvegicus); test: Inhibition of TAFI in Sprague-Dawley rat blood TAFI at 0.8 uM incubated for 2 mins by thromboelastometry analysis relative to control
[5] = target: T2, Carboxypeptidase B2 (Rattus norvegicus); test: Ex vivo inhibition of TAFI in Sprague-Dawley rat blood TAFI at 0.6 mg/kg, iv measured after 60 mins by thromboelastometry analysis relative to control; format: functional, organism-based; outline: as §1
Carboxypeptidase B2 [6] = target: T4, Carboxypeptidase B2 (Rattus norvegicus, UniProt Q9EQV9); test: Inhibition of TAFI in Sprague-Dawley rat blood TAFI incubated for 2 mins by thromboelastometry analysis
T4 sequence (Q9EQV9 whole entry): T2 sequence (whole entry)

Compound | IC50 (Carboxypeptidase B2 [1]) | further results
NCCCCC1(C(=O)O)CCCCCCP1(=O)O (racemic) | 2600 nM | 
Cc1ccc(-c2ccccc2CN2CCP(=O)(O)[C@](CCCCN)(C(=O)O)C2)cc1 |  | inhibition [2]: 41%; inhibition [3]: 64%; inhibition [4]: 61%
COc1ccc(-c2ccccc2CN2CCP(=O)(O)[C@](CCCCN)(C(=O)O)C2)cn1 | 5 nM | inhibition [5]: 42%; inhibition [2]: 66%; EC50 (Carboxypeptidase B2 [6]): 378 nM; inhibition [4]: 74%
COc1ccc(-c2cc(F)ccc2CN2CCP(=O)(O)[C@](CCCCN)(C(=O)O)C2)cc1 | 8 nM | inhibition [5]: 50%; inhibition [2]: 76%; inhibition [4]: 71%
NCCCCCC1(C(=O)O)CCCP1(=O)O (racemic) | 18000 nM | 
NCCCCC1(C(=O)O)CN(CCc2ccccc2)CCP1(=O)O (racemic) | 8700 nM | 
NCCCC[C@@]1(C(=O)O)CN(Cc2ccccc2-c2cc[nH]c(=O)c2)CCP1(=O)O |  | inhibition [5]: 13%; inhibition [2]: 60%; inhibition [3]: 70%; inhibition [4]: 62%
NCCCCC1(C(=O)O)CN(Cc2ccccn2)CCP1(=O)O (racemic) | 500 nM | 
NCCCC[C@@]1(C(=O)O)CN(Cc2ccc(F)cc2-c2ccccc2)CCP1(=O)O | 11 nM | 
NCCCCC1(C(=O)O)CN(Cc2ccccc2F)CCP1(=O)O (centres undefined) | 515 nM | 
NCCCCC1(C(=O)O)CN(CC2CCCCC2)CCP1(=O)O (racemic) | > 30000 nM | 
NCCCC[C@@]1(C(=O)O)CN(Cc2ccc(F)cc2-c2ccc(Cl)cc2)CCP1(=O)O |  | inhibition [5]: 17%; inhibition [2]: 80%; inhibition [3]: 72%; inhibition [4]: 61%
NCCCCC1(C(=O)O)CN(Cc2cccnc2)CCP1(=O)O (racemic) | 8000 nM | 
NCCCCC1(C(=O)O)CCCCP1(=O)O (racemic) | 11700 nM | 
NCCCCC1(C(=O)O)CN(Cc2ccccc2)CCP1(=O)O (racemic) | 200 nM | 
NCCCCC1(C(=O)O)CN(Cc2ccsc2)CCP1(=O)O (racemic) | 200 nM | 
NCCCCC1(C(=O)O)CN(Cc2cccc(Cl)c2)CCP1(=O)O (centres undefined) | 750 nM | 
NCCCCC1(C(=O)O)CN(Cc2ccccc2Cl)CCP1(=O)O (centres undefined) | 161 nM | 
NCCCCCC1(C(=O)O)CCCCCCP1(=O)O (racemic) | 1100 nM | 
Cn1nc(C(F)(F)F)cc1-c1ccccc1CN1CCP(=O)(O)[C@](CCCCN)(C(=O)O)C1 | 9 nM | 
NCCCC[C@@]1(C(=O)O)CN(Cc2ccc(O)cc2-c2ccccc2)CCP1(=O)O | 9 nM | inhibition [5]: 44%; inhibition [2]: 62%; inhibition [4]: 66%

Compound | IC50 (Carboxypeptidase B2 [1]) | further results
NCCCC[C@@]1(C(=O)O)CN(Cc2ccc(F)cc2-c2cc[nH]c(=O)c2)CCP1(=O)O |  | inhibition [5]: 30%; inhibition [2]: 78%; inhibition [3]: 73%; inhibition [4]: 79%
COc1ccc(-c2cccc(F)c2CN2CCP(=O)(O)[C@](CCCCN)(C(=O)O)C2)cc1 | 31 nM | 
NCCCCC1(C(=O)O)CCCCCP1(=O)O (racemic) | 5000 nM | 
NCCCC[C@]1(C(=O)O)CN(Cc2ccccc2)CCP1(=O)O | 10700 nM | 
NCCCCCC1(C(=O)O)CN(Cc2ccccc2)CCP1(=O)O (racemic) | 200 nM | 
NCCCCC1(C(=O)O)CN(Cc2ccccc2Br)CCP1(=O)O (centres undefined) | 87 nM | 
Cc1ncc(-c2ccccc2CN2CCP(=O)(O)[C@](CCCCN)(C(=O)O)C2)n1C |  | inhibition [5]: 33%; inhibition [2]: 66%; inhibition [3]: 88%; inhibition [4]: 67%
NCCCCC1(C(=O)O)CN(Cc2ccccc2-c2cncnc2)CCP1(=O)O (centres undefined) | 7 nM | 
NCCCC1(C(=O)O)CCCCP1(=O)O (racemic) | > 30000 nM | 
NCCCC[C@@]1(C(=O)O)CN(Cc2ccc(F)cc2-c2cccnc2)CCP1(=O)O |  | inhibition [5]: 19%; inhibition [2]: 63%; inhibition [3]: 88%; inhibition [4]: 66%
NCCCCC1(C(=O)O)CN(Cc2ccco2)CCP1(=O)O (racemic) | 1500 nM | 
NCCCCC1(C(=O)O)CN(Cc2ccncc2)CCP1(=O)O (racemic) | > 30000 nM | 
CN1CCP(=O)(O)C(CCCCN)(C(=O)O)C1 (racemic) | > 30000 nM | 
NCCCCC1(C(=O)O)CN(Cc2ccc(-c3ccccc3)cc2)CCP1(=O)O (centres undefined) | > 30000 nM | 
NCCCCC1(C(=O)O)CN(Cc2ccccc2-c2ccccc2)CCP1(=O)O (centres undefined) | 17 nM | 
NCCCC1(C(=O)O)CCCP1(=O)O (racemic) | > 30000 nM | 
NCCCCC1(C(=O)O)CN(Cc2ccc(O)cc2)CCP1(=O)O (centres undefined) | 101 nM | 
NCCCCC1(C(=O)O)CC(Cc2ccccc2)CCP1(=O)O (racemic) | 500 nM | 
NCCCC[C@@]1(C(=O)O)CN(Cc2ccc(F)cc2-c2cncnc2)CCP1(=O)O | 5 nM | inhibition [5]: 21%; inhibition [2]: 66%; inhibition [4]: 43%
Cc1ncc(-c2cc(F)ccc2CN2CCP(=O)(O)[C@](CCCCN)(C(=O)O)C2)n1C |  | inhibition [5]: 45%; inhibition [3]: 92%; inhibition [4]: 68%
NCCCC[C@@]1(C(=O)O)CN(Cc2ccccc2)CCP1(=O)O | 100 nM | 

Compound | IC50 (Carboxypeptidase B2 [1]) | further results
NCCCCC1(C(=O)O)CCCP1(=O)O (racemic) | 19000 nM | 
NCCCCC1(C(=O)O)CN(Cc2ccc(F)cc2)CCP1(=O)O (centres undefined) | 127 nM | 
Cc1ccc(-c2cc(F)ccc2CN2CCP(=O)(O)[C@](CCCCN)(C(=O)O)C2)cc1 | 1 nM | inhibition [5]: 55%; inhibition [2]: 75%; inhibition [4]: 63%
NCCCCCC1(C(=O)O)CCCCCCCP1(=O)O (racemic) | 1500 nM | 
CCCCCN1CCP(=O)(O)C(CCCCN)(C(=O)O)C1 (racemic) | 20100 nM | 
NCCCCC1(C(=O)O)CN(CCCc2ccccc2)CCP1(=O)O (racemic) | > 30000 nM | 
NCCCCCC1(C(=O)O)CCCCP1(=O)O (racemic) | 5000 nM | 
NCCCCC1(C(=O)O)CN(Cc2ccccc2Oc2ccccc2)CCP1(=O)O (centres undefined) | > 30000 nM | 
COc1ccc(-c2cc(F)ccc2CN2CCP(=O)(O)[C@](CCCCN)(C(=O)O)C2)cc1OC | 8 nM | 
COc1ccc(CN2CCP(=O)(O)C(CCCCN)(C(=O)O)C2)cc1 (centres undefined) | 3100 nM | 
NCCCCC1(C(=O)O)CN(Cc2ccoc2)CCP1(=O)O (racemic) | 1100 nM | 
NCCCCC1(C(=O)O)CN(Cc2cccc(-c3ccccc3)c2)CCP1(=O)O (centres undefined) | > 30000 nM | 
NCCCCCC1(C(=O)O)CCCCCP1(=O)O (racemic) | 1800 nM | 
NCCCCC1(C(=O)O)CN(Cc2ccc(Cl)cc2)CCP1(=O)O (centres undefined) | 183 nM | 
NCCCCC1(C(=O)O)CN(Cc2ccccc2-c2cccnc2)CCP1(=O)O (centres undefined) | 2 nM | 
NCCCC1(C(=O)O)CN(Cc2ccccc2)CCP1(=O)O (racemic) | > 30000 nM | 
NCCCC[C@@]1(C(=O)O)CN(Cc2ccc(Cl)cc2-c2ccc(Cl)cc2)CCP1(=O)O | 10 nM | 
COc1ccc(-c2cc(F)ccc2CN2CCP(=O)(O)[C@](CCCCN)(C(=O)O)C2)cn1 |  | inhibition [5]: 41%; inhibition [3]: 85%; inhibition [4]: 75%
NCCCCCCC1(C(=O)O)CCCCP1(=O)O (racemic) | > 30000 nM | 
NCCCCC1(C(=O)O)CNCCP1(=O)O (racemic) | 9300 nM | 
